Measured values as given in ChEMBL document CHEMBL2424622, “Development of amino-pyrimidine inhibitors of c-Jun N-terminal kinase (JNK): kinase profiling guided optimization of a 1,2,3-benzotriazole lead” (Bioorg Med Chem Lett, 2013).

Legend:
[1] = target: High affinity nerve growth factor receptor (Homo sapiens) (UniProt P04629); experiment: Competitive binding affinity to TRKA (unknown origin) at 10 uM in presence of ATP relative to control
Outline: (§1)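 In vitro ATP-site competition binding assay across a diverse panel of 128 kinases, with compound tested at a single concentration. Kinase selectivity scores (S15) were calculated from the panel profiles.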

[2] = target: Vascular endothelial growth factor receptor 3 (Homo sapiens) (UniProt P35916); experiment: Competitive binding affinity to FLT4 (unknown origin) at 10 uM in presence of ATP relative to control
Outline: (§2)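 In vitro ATP-site competition binding assay, part of profiling against a diverse panel of 128 kinases. Each compound was tested at a single concentration of 10 µM. Kinome selectivity was summarized as S15 selectivity scores.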

[3] = target: Protein-tyrosine kinase 6 (Homo sapiens) (UniProt Q13882); experiment: Competitive binding affinity to PTK6 (unknown origin) at 10 uM in presence of ATP relative to control; outline: as §1
[4] = target: T1, Ephrin type-A receptor 6 (Homo sapiens) (UniProt Q9UF33); experiment: Competitive binding affinity to EPHA6 (unknown origin) at 10 uM in presence of ATP relative to control; outline: as §2
T1 sequence (whole entry): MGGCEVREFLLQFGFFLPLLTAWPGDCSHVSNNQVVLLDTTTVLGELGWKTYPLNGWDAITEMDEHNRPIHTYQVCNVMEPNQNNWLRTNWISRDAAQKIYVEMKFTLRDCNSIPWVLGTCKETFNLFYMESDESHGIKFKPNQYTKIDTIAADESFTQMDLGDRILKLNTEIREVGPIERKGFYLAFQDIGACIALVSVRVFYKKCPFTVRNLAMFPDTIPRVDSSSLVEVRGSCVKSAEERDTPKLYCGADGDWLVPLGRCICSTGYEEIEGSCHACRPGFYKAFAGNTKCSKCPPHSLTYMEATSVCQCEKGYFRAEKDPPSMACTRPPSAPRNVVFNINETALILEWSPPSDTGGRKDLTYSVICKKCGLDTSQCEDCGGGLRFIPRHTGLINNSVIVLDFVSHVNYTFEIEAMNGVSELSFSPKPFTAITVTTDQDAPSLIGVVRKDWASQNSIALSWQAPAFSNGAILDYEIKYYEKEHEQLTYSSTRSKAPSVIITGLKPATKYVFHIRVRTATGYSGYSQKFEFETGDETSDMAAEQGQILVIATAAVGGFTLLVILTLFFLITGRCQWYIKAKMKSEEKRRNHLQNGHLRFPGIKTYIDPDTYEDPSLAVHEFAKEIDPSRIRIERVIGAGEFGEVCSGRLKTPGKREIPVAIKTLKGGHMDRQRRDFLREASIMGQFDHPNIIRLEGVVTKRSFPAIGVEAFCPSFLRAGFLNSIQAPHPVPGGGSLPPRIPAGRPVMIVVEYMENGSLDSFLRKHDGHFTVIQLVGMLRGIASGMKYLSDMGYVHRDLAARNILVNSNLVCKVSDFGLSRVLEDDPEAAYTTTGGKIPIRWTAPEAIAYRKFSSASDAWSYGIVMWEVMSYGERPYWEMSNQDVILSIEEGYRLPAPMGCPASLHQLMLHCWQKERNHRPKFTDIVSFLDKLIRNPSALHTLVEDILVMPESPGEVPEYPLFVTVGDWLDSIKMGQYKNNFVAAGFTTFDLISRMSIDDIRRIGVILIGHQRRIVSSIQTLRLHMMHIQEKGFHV

[5] = target: Tyrosine-protein kinase JAK1 (Homo sapiens) (UniProt P23458); experiment: Competitive binding affinity to JAK1 kinase domain 1 (unknown origin) at 10 uM in presence of ATP relative to control; outline: as §2
[6] = target: BMP-2-inducible protein kinase (Homo sapiens) (UniProt Q9NSY1); experiment: Competitive binding affinity to BIKE (unknown origin) at 10 uM in presence of ATP relative to control
[7] = target: Mitogen-activated protein kinase 10 (Homo sapiens, UniProt P53779); experiment: Competitive binding affinity to JNK3 (unknown origin) at 10 uM in presence of ATP relative to control
Outline: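 In vitro ATP-site competition binding assay across a diverse panel of 128 kinases, with each compound tested at a single concentration. Kinase binding is expressed relative to control.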

[8] = target: Serine/threonine-protein kinase 16 (Homo sapiens, UniProt O75716); experiment: Competitive binding affinity to STK16 (unknown origin) at 10 uM in presence of ATP relative to control; outline: as §1
[9] = target: Calcium/calmodulin-dependent protein kinase kinase 2 (Homo sapiens) (UniProt Q96RR4); experiment: Competitive binding affinity to CAMKK2 (unknown origin) at 10 uM in presence of ATP relative to control
[10] = target: T2, Serine/threonine-protein kinase Nek9 (Homo sapiens) (UniProt Q8TD19); experiment: Competitive binding affinity to NEK9 (unknown origin) at 10 uM in presence of ATP relative to control; outline: as §1
T2 sequence (whole entry): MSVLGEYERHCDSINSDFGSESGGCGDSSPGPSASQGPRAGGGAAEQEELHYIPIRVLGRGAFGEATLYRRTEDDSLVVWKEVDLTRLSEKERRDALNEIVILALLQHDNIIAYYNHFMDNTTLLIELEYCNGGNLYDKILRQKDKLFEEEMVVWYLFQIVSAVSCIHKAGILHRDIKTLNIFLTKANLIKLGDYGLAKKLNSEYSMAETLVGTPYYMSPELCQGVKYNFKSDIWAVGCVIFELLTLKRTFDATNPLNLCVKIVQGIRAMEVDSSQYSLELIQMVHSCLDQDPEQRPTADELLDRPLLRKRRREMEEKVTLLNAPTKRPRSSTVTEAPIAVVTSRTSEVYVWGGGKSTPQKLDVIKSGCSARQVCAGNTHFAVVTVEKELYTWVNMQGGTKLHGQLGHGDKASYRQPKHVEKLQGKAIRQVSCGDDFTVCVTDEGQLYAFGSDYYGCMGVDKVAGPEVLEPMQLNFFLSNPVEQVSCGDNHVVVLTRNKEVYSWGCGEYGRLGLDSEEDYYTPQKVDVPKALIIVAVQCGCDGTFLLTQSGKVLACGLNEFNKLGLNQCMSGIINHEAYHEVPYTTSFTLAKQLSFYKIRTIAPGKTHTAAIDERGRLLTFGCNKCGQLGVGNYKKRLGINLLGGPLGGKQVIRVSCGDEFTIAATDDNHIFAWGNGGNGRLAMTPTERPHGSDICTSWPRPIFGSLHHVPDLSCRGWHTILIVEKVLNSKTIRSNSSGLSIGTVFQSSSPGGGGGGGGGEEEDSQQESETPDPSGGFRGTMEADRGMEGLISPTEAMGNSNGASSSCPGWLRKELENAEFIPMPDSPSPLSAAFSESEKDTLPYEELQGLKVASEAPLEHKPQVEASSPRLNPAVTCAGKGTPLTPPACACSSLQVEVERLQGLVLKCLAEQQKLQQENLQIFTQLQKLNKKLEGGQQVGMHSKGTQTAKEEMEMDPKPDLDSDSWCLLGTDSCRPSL

Mitogen-activated protein kinase 10, sequence (P53779 whole entry): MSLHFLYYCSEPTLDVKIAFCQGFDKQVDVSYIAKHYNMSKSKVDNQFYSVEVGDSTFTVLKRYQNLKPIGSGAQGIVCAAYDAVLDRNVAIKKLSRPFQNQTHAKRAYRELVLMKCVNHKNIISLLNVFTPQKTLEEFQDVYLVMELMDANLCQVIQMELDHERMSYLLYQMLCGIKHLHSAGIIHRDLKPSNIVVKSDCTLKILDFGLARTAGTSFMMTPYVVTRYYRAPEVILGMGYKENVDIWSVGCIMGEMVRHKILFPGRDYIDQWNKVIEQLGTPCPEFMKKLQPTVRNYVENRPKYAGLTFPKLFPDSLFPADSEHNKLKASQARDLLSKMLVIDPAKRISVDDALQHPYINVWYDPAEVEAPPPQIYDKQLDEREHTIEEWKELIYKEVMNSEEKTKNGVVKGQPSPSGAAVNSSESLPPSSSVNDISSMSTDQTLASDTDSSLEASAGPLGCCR
Protein-tyrosine kinase 6 (Homo sapiens), sequence (Q13882 whole entry, looked up): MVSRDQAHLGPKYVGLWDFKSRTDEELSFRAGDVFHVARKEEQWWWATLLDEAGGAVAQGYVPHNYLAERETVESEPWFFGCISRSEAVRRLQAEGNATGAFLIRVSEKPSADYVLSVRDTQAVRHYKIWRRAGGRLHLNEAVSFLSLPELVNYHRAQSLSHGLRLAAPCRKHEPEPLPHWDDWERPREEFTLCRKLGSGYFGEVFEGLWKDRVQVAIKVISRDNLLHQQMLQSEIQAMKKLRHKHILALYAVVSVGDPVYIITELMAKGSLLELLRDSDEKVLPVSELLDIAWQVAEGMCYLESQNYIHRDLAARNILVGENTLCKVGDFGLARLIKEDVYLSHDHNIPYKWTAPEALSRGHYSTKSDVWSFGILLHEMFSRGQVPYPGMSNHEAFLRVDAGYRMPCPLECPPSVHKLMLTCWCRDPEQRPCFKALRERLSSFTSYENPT
High affinity nerve growth factor receptor (Homo sapiens), sequence (P04629 33-796 limits assumed): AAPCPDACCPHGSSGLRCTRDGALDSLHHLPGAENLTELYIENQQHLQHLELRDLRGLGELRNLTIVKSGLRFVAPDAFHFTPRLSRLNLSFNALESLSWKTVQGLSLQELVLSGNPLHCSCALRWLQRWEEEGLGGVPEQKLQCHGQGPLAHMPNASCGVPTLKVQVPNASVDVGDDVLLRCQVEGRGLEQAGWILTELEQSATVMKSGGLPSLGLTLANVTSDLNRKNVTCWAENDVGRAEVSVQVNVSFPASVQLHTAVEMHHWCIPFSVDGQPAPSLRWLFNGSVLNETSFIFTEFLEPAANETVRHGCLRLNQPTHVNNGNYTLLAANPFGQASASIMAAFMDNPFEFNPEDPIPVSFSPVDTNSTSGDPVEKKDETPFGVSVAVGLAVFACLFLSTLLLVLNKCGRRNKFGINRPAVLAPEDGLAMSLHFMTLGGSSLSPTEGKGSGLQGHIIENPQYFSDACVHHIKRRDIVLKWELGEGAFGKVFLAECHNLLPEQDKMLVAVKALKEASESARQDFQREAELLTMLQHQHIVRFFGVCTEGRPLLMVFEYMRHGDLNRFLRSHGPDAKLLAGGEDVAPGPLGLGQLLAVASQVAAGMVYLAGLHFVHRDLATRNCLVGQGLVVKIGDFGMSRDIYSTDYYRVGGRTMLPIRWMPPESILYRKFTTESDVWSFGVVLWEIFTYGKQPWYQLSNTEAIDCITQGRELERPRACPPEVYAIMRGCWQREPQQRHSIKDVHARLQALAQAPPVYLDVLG
Calcium/calmodulin-dependent protein kinase kinase 2 (Homo sapiens), sequence (Q96RR4 2-588 limits assumed): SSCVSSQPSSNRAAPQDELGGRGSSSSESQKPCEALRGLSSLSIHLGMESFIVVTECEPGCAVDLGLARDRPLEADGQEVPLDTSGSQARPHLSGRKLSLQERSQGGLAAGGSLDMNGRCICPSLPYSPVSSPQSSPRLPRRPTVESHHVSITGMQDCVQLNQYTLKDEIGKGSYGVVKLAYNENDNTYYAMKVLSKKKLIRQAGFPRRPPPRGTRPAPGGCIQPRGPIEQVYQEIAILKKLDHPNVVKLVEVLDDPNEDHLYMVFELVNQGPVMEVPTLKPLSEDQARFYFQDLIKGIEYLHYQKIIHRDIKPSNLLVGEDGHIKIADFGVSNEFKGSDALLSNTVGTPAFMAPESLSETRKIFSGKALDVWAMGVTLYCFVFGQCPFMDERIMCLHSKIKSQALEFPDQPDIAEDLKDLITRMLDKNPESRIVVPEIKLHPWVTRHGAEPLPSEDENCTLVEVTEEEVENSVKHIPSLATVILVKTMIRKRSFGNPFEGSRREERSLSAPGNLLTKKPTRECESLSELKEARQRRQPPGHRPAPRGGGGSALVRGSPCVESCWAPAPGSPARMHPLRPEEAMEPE
Tyrosine-protein kinase JAK1 (Homo sapiens), sequence (P23458 whole entry, the tested form may be a part): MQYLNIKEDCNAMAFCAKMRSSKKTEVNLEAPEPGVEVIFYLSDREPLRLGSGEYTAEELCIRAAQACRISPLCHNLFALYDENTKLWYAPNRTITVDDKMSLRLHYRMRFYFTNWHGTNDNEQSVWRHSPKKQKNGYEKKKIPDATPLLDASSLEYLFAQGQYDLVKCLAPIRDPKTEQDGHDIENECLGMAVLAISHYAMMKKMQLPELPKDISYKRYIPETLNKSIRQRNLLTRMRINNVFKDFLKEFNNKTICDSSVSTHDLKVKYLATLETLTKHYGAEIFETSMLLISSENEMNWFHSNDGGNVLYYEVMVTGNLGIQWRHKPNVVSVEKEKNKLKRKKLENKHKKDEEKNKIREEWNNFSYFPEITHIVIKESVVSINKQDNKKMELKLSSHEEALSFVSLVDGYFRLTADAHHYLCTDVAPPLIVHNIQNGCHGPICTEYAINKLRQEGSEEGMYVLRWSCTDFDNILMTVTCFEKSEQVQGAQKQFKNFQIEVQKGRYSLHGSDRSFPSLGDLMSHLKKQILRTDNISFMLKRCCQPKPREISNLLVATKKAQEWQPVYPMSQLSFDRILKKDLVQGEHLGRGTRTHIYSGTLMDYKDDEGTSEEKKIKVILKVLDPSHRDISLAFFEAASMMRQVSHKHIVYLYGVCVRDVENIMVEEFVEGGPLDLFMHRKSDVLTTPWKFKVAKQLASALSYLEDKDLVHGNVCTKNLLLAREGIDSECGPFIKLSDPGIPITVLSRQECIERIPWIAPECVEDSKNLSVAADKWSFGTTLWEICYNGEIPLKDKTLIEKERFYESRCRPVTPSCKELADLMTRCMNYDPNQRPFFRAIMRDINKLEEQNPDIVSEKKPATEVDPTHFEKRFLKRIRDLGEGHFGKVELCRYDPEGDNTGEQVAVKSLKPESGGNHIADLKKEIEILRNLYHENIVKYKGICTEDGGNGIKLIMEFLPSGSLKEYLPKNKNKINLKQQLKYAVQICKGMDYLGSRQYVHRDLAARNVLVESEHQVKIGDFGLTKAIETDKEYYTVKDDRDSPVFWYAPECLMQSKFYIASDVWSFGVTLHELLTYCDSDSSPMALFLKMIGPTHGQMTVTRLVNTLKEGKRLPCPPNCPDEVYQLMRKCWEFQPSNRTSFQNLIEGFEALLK
Serine/threonine-protein kinase 16, sequence (O75716 whole entry): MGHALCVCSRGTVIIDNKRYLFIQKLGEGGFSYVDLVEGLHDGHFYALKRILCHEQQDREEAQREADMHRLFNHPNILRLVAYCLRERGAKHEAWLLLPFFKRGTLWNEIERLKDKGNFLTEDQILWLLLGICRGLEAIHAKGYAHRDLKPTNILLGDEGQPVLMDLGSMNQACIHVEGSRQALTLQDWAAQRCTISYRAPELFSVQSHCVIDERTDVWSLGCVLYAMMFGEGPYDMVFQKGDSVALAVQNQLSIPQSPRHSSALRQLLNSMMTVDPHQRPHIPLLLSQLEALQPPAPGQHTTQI
BMP-2-inducible protein kinase (Homo sapiens), sequence (Q9NSY1 whole entry, looked up): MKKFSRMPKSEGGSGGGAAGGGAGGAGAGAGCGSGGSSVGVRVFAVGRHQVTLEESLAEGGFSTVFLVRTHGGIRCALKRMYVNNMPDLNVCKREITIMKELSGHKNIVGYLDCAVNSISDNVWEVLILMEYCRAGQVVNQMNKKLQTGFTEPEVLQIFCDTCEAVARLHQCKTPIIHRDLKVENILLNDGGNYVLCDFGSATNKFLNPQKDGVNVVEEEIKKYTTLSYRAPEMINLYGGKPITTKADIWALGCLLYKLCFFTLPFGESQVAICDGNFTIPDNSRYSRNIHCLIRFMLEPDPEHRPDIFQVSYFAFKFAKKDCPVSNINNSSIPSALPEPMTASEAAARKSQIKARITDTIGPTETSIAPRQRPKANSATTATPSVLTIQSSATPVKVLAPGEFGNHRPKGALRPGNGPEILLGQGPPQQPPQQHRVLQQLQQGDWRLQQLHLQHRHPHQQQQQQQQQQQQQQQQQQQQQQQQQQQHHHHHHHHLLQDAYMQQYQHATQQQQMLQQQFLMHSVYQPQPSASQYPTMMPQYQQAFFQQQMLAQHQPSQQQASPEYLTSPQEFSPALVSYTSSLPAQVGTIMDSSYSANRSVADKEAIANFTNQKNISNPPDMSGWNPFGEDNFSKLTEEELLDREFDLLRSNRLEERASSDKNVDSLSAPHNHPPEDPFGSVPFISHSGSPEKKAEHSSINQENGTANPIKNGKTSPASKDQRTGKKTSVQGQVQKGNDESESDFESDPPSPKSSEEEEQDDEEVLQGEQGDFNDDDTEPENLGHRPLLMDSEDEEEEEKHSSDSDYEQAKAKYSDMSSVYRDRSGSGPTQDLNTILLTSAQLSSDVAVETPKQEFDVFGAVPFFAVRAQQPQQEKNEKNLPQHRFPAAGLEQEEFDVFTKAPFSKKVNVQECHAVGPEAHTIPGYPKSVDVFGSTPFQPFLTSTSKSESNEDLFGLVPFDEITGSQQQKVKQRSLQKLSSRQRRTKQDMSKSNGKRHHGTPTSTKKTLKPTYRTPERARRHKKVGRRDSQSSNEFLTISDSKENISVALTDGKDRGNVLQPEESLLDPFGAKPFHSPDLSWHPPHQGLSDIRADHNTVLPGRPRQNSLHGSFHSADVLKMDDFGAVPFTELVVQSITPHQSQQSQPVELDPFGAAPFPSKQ

Row | SMILES | inhibition [1] | inhibition [2] | inhibition [3] | inhibition [4] | inhibition [5] | inhibition [6] | inhibition [7] | inhibition [8] | inhibition [9] | inhibition [10]
1 | O[C@H]1CC[C@H](Nc2nccc(-c3n[nH]c4ccccc34)n2)CC1 | 99% | 87% | 78% | < 50% | 99% | 99% | 100% | 100% | 84% | < 50%
2 | N[C@H]1CC[C@H](Nc2nccc(-n3nnc4ccccc43)n2)CC1 | < 50% | < 50% | < 50% | < 50% | < 50% | 99% | 100% | 83% | 86% | < 50%
3 | O[C@H]1CC[C@H](Nc2nccc(-n3ccc4ccccc43)n2)CC1 | < 50% | < 50% | < 50% | < 50% | < 50% | < 50% | 100% | < 50% | < 50% | < 50%
4 | O[C@H]1CC[C@H](Nc2nccc(-n3ncc4ccccc43)n2)CC1 | < 50% | < 50% | < 50% | < 50% | 88% | 81% | 100% | 81% | 65% | < 50%
5 | CS(=O)(=O)CCCOc1cccc2c1ccn2-c1ccnc(N[C@H]2CC[C@H](C(=O)N3CCC(O)CC3)CC2)n1 |  |  |  |  |  |  | > 85% | > 85% |  | 

Continued, in another order:

Row | inhibition [1] | inhibition [2] | inhibition [3] | inhibition [4] | inhibition [5] | inhibition [6] | inhibition [7] | inhibition [8] | inhibition [9] | SMILES | inhibition [10]
6 | < 50% | < 50% | < 50% | < 50% | < 50% | 87% | 100% | 93% | 75% | O=C([C@H]1CC[C@H](Nc2nccc(-n3nnc4ccccc43)n2)CC1)N1CCOCC1 | < 50%
7 | < 50% | < 50% | < 50% | < 50% | < 50% | 86% | 100% | < 50% | 72% | O[C@H]1CC[C@H](Nc2nccc(-n3nnc4ccccc43)n2)CC1 | 81%
